Assay results published in ChEMBL document CHEMBL4808214, “Structure-activity relationship studies in substituted sulfamoyl benzamidothiazoles that prolong NF-κB activation” (Bioorg Med Chem, 2021).

Key:
THP-1 = assay: Cytotoxicity against human THP-1 cells assessed as cell viability at 5 uM measured after 18 hrs by MTT assay relative to control; assay type: cell-based; conditions: thp-1, 18 h
Outline: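 THP-1 cells were plated at 10^5/well in RPMI with 10% FBS and penicillin/streptomycin, then given compound at 5 μM final (0.5% DMSO) for 18 h. MTT at 0.5 mg/mL was added for 4–6 h, followed by SDS/HCl lysis buffer overnight. Absorbance was read at 570 nm against a 650 nm reference. Viability was normalized to DMSO as 100%.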

[1] = biological target: Nuclear factor NF-kappa-B complex (Homo sapiens) (UniProt Q00653+P19838+Q04206); assay: Activation of NF-kappaB in human THP1-Blue NF-kappaB cells co-expressing NFkappaB-inducible SEAP assessed as increase in SEAP activity at 5 uM measured after 20 hrs by quanti-blue based colorimetric assay relative to control; assay type: cell-based; conditions: filed as activator
Chain of Nuclear factor NF-kappa-B complex (Homo sapiens) (P19838 whole entry, looked up): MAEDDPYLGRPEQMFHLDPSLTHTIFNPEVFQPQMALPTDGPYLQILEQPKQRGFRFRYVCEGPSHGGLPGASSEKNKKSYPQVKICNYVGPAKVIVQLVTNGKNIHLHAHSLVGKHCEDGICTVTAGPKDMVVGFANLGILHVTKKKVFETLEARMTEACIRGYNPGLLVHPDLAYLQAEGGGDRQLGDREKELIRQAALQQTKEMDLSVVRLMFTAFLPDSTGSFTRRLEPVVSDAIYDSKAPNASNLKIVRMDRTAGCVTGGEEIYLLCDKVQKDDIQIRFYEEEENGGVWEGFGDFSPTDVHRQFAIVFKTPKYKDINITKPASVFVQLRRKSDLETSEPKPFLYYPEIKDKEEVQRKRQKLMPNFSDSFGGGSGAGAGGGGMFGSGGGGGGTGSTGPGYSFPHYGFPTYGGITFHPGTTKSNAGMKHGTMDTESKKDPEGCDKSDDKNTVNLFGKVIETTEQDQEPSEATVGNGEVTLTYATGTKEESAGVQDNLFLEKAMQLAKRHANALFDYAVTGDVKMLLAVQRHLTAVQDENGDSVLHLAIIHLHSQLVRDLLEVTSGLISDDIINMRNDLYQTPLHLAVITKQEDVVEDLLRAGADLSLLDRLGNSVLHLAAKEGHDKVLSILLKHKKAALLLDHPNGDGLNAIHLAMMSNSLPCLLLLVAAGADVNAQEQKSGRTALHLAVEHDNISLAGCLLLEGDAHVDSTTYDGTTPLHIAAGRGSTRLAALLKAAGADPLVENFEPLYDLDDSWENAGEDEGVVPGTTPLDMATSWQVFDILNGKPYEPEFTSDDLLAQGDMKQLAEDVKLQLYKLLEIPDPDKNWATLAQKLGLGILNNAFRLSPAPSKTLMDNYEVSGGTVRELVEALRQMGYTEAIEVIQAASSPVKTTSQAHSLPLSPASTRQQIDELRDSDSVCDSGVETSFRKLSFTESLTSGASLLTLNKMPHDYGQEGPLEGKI
Chain of Nuclear factor NF-kappa-B complex (Homo sapiens) (Q00653 whole entry, looked up): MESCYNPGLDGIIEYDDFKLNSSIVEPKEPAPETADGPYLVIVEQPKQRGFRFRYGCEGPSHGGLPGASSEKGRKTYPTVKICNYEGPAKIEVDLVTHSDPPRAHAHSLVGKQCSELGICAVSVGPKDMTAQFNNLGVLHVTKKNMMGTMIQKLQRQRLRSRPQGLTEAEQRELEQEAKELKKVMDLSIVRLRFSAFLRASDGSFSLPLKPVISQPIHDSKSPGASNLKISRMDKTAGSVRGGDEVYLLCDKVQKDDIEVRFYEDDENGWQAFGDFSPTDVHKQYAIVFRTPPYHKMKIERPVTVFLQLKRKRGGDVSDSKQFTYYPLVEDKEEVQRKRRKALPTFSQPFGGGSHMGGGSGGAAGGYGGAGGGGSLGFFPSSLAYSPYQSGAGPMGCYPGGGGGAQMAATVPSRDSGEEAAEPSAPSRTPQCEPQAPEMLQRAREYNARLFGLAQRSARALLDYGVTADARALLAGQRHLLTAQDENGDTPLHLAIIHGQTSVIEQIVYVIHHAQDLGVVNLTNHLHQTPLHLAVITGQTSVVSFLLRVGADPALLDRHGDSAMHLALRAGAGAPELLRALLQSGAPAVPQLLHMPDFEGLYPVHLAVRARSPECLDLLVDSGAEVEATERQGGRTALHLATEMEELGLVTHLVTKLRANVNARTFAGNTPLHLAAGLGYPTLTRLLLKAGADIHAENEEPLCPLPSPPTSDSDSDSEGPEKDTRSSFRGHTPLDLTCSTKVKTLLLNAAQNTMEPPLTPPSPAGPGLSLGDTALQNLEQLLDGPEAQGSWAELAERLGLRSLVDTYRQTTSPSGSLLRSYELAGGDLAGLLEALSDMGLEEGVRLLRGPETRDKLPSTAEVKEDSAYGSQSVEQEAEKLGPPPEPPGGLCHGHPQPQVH
Chain of Nuclear factor NF-kappa-B complex (Homo sapiens) (Q04206 whole entry, looked up): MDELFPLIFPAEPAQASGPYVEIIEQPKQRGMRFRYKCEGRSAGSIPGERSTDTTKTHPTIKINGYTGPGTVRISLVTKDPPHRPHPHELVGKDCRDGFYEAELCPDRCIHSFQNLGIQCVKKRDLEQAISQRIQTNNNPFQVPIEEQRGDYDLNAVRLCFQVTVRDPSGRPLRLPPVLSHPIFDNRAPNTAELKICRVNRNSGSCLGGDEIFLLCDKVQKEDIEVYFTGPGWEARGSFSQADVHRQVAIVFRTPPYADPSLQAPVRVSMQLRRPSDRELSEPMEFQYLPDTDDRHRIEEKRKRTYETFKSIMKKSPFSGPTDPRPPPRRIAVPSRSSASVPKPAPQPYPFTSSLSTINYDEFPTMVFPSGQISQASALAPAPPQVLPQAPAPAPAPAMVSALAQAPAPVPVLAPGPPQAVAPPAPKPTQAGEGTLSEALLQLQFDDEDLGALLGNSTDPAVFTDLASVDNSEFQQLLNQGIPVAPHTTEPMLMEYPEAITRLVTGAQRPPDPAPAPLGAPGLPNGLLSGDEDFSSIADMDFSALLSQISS
Outline: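 THP1-Blue NF-κB reporter cells plated at 10^5/well in RPMI with 10% FBS, penicillin/streptomycin and Normocin. Compound added at 5 μM final (0.5% DMSO), then incubated 20 h. Secreted SEAP in the supernatant was read colorimetrically with QuantiBlue at 630 nm. Two-point normalization set vehicle (0.5% DMSO) as 100% and a reference activator as 200%.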

SMILES | Activity (THP-1) [%] | Activity [1] [%]
Cc1ccc(C)c(-c2cccc(NC(=O)c3ccc(S(=O)(=O)N4CCCCC4)cc3)n2)c1 | 94 | –
COc1cc(S(=O)(=O)N2CCCCC2)ccc1C(=O)Nc1nc(-c2cc(C)ccc2C)cs1 | – | 99
CCCC#Cc1sc(NC(=O)c2ccc(S(=O)(=O)N3CCCCC3)cc2)nc1-c1cc(C)ccc1Br | 95 | 202
Cc1ccc(C)c(-c2csc(NS(=O)(=O)c3ccc(C(=O)N4CCCCC4)cc3)n2)c1 | 69 | 103
C#Cc1ccc(C)c(-c2csc(NC(=O)c3ccc(S(=O)(=O)N4CCCCC4)cc3)n2)c1 | 92 | 101
CCC#Cc1sc(NC(=O)c2ccc(S(=O)(=O)N3CCCCC3)cc2)nc1-c1cc(C)ccc1C | 103 | 264
Cc1ccc(C)c(-c2csc(NC(=O)c3ccc(S(=O)(=O)N4CCCCC4)c([N+](=O)[O-])c3)n2)c1 | 93 | 115
Cc1ccc(C)c(-c2csc(NC(=O)c3ccc(S(=O)(=O)N4CCCCC4)cn3)n2)c1 | 94 | 99
Cc1ccc2c(c1)-c1nc(NC(=O)c3ccc(S(=O)(=O)N4CCCCC4)cc3)sc1C2 | 89 | 109
Cc1ccc(C)c(-c2csc(NC(=O)c3ccc(SC4CCCCC4)cc3)n2)c1 | 85 | –
Cc1ccc(C)c(-c2ccc(NC(=O)c3ccc(S(=O)(=O)N4CCCCC4)cc3)nc2)c1 | 93 | –
C#Cc1sc(NC(=O)c2ccc(S(=O)(=O)N3CCCCC3)cc2)nc1-c1cc(C)ccc1C | 111 | 118
CCc1ccc(C)c(-c2csc(NC(=O)c3ccc(S(=O)(=O)N4CCCCC4)cc3)n2)c1 | 102 | 203
Cc1ccc(C)c(-c2csc(NC(=O)c3ccc(S(=O)(=O)N4CCCCC4)cc3Cl)n2)c1 | 87 | 127
CCCc1csc(NC(=O)c2ccc(S(=O)(=O)N3CCCCC3)cc2)n1 | 115 | –
COc1cc(C(=O)Nc2nc(-c3cc(C)ccc3C)cs2)ccc1S(=O)(=O)N1CCCCC1 | – | 99
Cc1cccc(C)c1-c1csc(NC(=O)c2ccc(S(=O)(=O)N3CCCCC3)cc2)n1 | 100 | 185
Cc1ccc(C)c(-c2csc(NC(=O)c3ccc(S(=O)(=O)N4CCCCC4)c(Cl)c3)n2)c1 | 88 | 223
Cc1ccc(C)c(-c2ccc(NC(=O)c3ccc(S(=O)(=O)N4CCCCC4)cc3)cn2)c1 | 93 | –
Cc1ccc(C)c(-c2nc(NC(=O)c3ccc(S(=O)(=O)N4CCCCC4)cc3)sc2N2CCCCC2)c1 | 89 | 99
CCOC1CCN(S(=O)(=O)c2ccc(C(=O)Nc3nc(-c4cc(C)ccc4C)cs3)cc2)CC1 | 117 | 201
Cc1ccc(-c2csc(NC(=O)c3ccc(S(=O)(=O)N4CCCCC4)cc3)n2)cc1C | – | 98
CCCC#Cc1sc(NC(=O)c2ccc(S(=O)(=O)N3CCC(CCC)CC3)cc2)nc1-c1cc(C)ccc1Br | 97 | 111
Cc1ccc(C)c(-c2nnc(NC(=O)c3ccc(S(=O)(=O)N4CCCCC4)cc3)s2)c1 | 90 | –

SMILES | Activity (THP-1) [%] | Activity [1] [%]
CCCN(CCC)S(=O)(=O)c1ccc(C(=O)Nc2nc(-c3cc(C)ccc3C)cs2)cc1 | 96 | 167
Cc1cc(C)cc(-c2csc(NC(=O)c3ccc(S(=O)(=O)N4CCCCC4)cc3)n2)c1 | 91 | 97
Cc1ccc(C)c(-c2csc(NC(=O)c3ccc(S(=O)(=O)N4CCN(C(=O)OC(C)(C)C)CC4)cc3)n2)c1 | 132 | 101
Cc1ccc(Br)cc1-c1csc(NC(=O)c2ccc(S(=O)(=O)N3CCCCC3)cc2)n1 | 91 | 207
CC(C)(C)c1csc(NC(=O)c2ccc(S(=O)(=O)N3CCCCC3)cc2)n1 | 113 | 99
Cc1ccc(C)c(-c2nc(NC(=O)c3ccc(S(=O)(=O)N4CCCCC4)cc3)sc2-c2ccco2)c1 | 106 | –
C#CCN(C(=O)c1ccc(S(=O)(=O)N2CCCCC2)cc1)c1nc(-c2cc(C)ccc2C)cs1 | 102 | –
Cc1ccc(C)c(-c2csc(NC(=O)c3ccc(S(=O)(=O)NC4CCCCC4)cc3)n2)c1 | 91 | –
Cc1ccc(C)c(-c2csc(NC(=O)c3ccc(C(=O)N4CCCCC4)cc3)n2)c1 | 88 | 99
Cc1ccc(C)c(-c2csc(NC(=O)c3ccc(S(=O)(=O)N4CCCCC4)cc3Br)n2)c1 | 96 | 120
Cc1ccc(C)c(-c2csc(NC(=O)c3ccc(S(=O)(=O)N4CCCCC4)s3)n2)c1 | 97 | 103
CCN(CC)c1sc(NC(=O)c2ccc(S(=O)(=O)N3CCCCC3)cc2)nc1-c1cc(C)ccc1C | 94 | 99
Cc1ccc(C)c(-c2csc(NC(=O)c3ccc(S(=O)(=O)C4CCCCC4)cc3)n2)c1 | 82 | –
Cc1ccc(C)c(-c2csc(NC(=O)c3ccc(S(=O)(=O)N4CCNCC4)cc3)n2)c1 | 121 | 101
Cc1ccc(C)c(-c2cnc(NC(=O)c3ccc(S(=O)(=O)N4CCCCC4)cc3)s2)c1 | 101 | 99
CCCN1CCN(S(=O)(=O)c2ccc(C(=O)Nc3nc(-c4cc(C)ccc4C)cs3)cc2)CC1 | 80 | –
Cc1ccc(C)c(-c2csc(NC(=O)c3ccc(S(=O)(=O)N4CCCCC4)nc3)n2)c1 | 89 | –
CCN(c1ccccc1)S(=O)(=O)c1ccc(C(=O)Nc2nc(-c3cc(C)ccc3C)cs2)cc1 | 81 | 105
Cc1cccc(-c2csc(NC(=O)c3ccc(S(=O)(=O)N4CCCCC4)cc3)n2)c1C | 103 | 179
CCc1csc(NC(=O)c2ccc(S(=O)(=O)N3CCCCC3)cc2)n1 | 120 | –
CCCC#Cc1sc(NC(=O)c2ccc(S(=O)(=O)N3CCC(CCC)CC3)cc2)nc1-c1cc(C)ccc1C | 102 | 112
Cc1ccc(C)c(-c2nc(NC(=O)c3ccc(S(=O)(=O)N4CCCCC4)cc3)sc2C)c1 | 97 | 159
Cc1ccc(C)c(-c2c[nH]c(NC(=O)c3ccc(S(=O)(=O)N4CCCCC4)cc3)n2)c1 | 51 | 99
CCCCN(CCCC)S(=O)(=O)c1ccc(C(=O)Nc2nc(-c3cc(C)ccc3C)cs2)cc1 | – | 102

SMILES | Activity (THP-1) [%] | Activity [1] [%]
Cc1ccc(C)c(-c2nc(NC(=O)c3ccc(S(=O)(=O)N4CCCCC4)cc3)sc2Br)c1 | 84 | 133
Cc1ccc(C)c(-c2csc(N(C)C(=O)c3ccc(S(=O)(=O)N4CCCCC4)cc3)n2)c1 | 97 | 101
CC(=O)N1CCN(S(=O)(=O)c2ccc(C(=O)Nc3nc(-c4cc(C)ccc4C)cs3)cc2)CC1 | 114 | 101
Cc1csc(NC(=O)c2ccc(S(=O)(=O)N3CCCCC3)cc2)n1 | 108 | –
Cc1ccc(C)c(-c2csc(NC(=O)c3ccc(S(=O)(=O)N4CCCCC4)c(N)c3)n2)c1 | 92 | 125
CCc1sc(NC(=O)c2ccc(S(=O)(=O)N3CCCCC3)cc2)nc1-c1cc(C)ccc1C | 104 | 179
CC(C)(C)Cc1csc(NC(=O)c2ccc(S(=O)(=O)N3CCCCC3)cc2)n1 | 116 | 101
Cc1ccc(C)c(-c2csc(C(=O)Nc3ccc(S(=O)(=O)N4CCCCC4)cc3)n2)c1 | 91 | 99
CCOc1sc(NC(=O)c2ccc(S(=O)(=O)N3CCCCC3)cc2)nc1-c1cc(C)ccc1C | 104 | 102
Cc1ccc(C)c(-c2csc(NC(=O)c3ccc(S(=O)(=O)N4CCCCC4)c(Br)c3)n2)c1 | 90 | 209
Cc1ccc2c(c1)-c1nc(NC(=O)c3ccc(S(=O)(=O)N4CCCCC4)cc3)sc1CC2 | 95 | 114
Cc1ccccc1-c1csc(NC(=O)c2ccc(S(=O)(=O)N3CCCCC3)cc2)n1 | 98 | –
CCCN(CC)S(=O)(=O)c1ccc(C(=O)Nc2nc(-c3cc(C)ccc3C)cs2)cc1 | 104 | 183
Cc1ccc(-c2csc(NC(=O)c3ccc(S(=O)(=O)N4CCCCC4)cc3)n2)c(C)c1 | 102 | 98
Cc1ccc(C)c(Cc2csc(NC(=O)c3ccc(S(=O)(=O)N4CCCCC4)cc3)n2)c1 | 100 | 101
Cc1ccc(C)c(-c2csc(NC(=O)c3cccc(C(=O)N4CCCCC4)c3)n2)c1 | 88 | –
CCCCc1sc(NC(=O)c2ccc(S(=O)(=O)N3CCCCC3)cc2)nc1-c1cc(C)ccc1C | 129 | 109
Cc1ccc(C)c(-c2csc(NCc3ccc(S(=O)(=O)N4CCCCC4)cc3)n2)c1 | 85 | 99
CCCCCc1sc(NC(=O)c2ccc(S(=O)(=O)N3CCCCC3)cc2)nc1-c1cc(C)ccc1C | 108 | 117
O=C(Nc1nc(-c2cccc3ccccc23)cs1)c1ccc(S(=O)(=O)N2CCCCC2)cc1 | 93 | 198
CCSc1sc(NC(=O)c2ccc(S(=O)(=O)N3CCCCC3)cc2)nc1-c1cc(C)ccc1C | – | 103
Cc1cccc(-c2csc(NC(=O)c3ccc(S(=O)(=O)N4CCCCC4)cc3)n2)c1 | 98 | –
Cc1ccc(C)c(-c2nc(NC(=O)c3ccc(S(=O)(=O)N4CCCCC4)cc3)sc2-c2ccccc2)c1 | – | 99
